ChEMBL document CHEMBL1154277, “Discovery of N-substituted pyridinones as potent and selective inhibitors of p38 kinase” (Bioorg Med Chem Lett, 2009)

Columns and labels:
[1] = target: Serine/threonine-protein kinase pim-2 (Homo sapiens) (UniProt Q9P1W9); experiment: Inhibition of PIM2 at 10 uM
[2] = target: Serine/threonine-protein kinase 4 (Homo sapiens) (UniProt Q13043); experiment: Inhibition of MST1 at 10 uM
Rattus norvegicus [3] = experiment: Antiinflammatory activity in Lewis rat assessed as inhibition of LPS-induced TNFalpha release at 5 mg/kg administered before LPS challenge and measured after 4 hrs by ELISA; type: functional
In short: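 Rat LPS challenge. The compound was given at –4 h relative to LPS, at the dose in mg/kg shown for each line. Read-out is percent inhibition of TNFα.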

[4] = system: Epidermal growth factor receptor (Homo sapiens), P00533 [T790M]; experiment: Inhibition of EGFR T790M (mutant) at 10 uM; type: protein assay
[5] = target: Protein kinase C eta type (Homo sapiens) (UniProt P24723); experiment: Inhibition of PKCeta at 10 uM
[6] = target: Insulin receptor (Homo sapiens) (UniProt P06213); experiment: Inhibition of INSR at 10 uM
Insulin receptor (Homo sapiens), sequence (P06213 28-758 limits assumed): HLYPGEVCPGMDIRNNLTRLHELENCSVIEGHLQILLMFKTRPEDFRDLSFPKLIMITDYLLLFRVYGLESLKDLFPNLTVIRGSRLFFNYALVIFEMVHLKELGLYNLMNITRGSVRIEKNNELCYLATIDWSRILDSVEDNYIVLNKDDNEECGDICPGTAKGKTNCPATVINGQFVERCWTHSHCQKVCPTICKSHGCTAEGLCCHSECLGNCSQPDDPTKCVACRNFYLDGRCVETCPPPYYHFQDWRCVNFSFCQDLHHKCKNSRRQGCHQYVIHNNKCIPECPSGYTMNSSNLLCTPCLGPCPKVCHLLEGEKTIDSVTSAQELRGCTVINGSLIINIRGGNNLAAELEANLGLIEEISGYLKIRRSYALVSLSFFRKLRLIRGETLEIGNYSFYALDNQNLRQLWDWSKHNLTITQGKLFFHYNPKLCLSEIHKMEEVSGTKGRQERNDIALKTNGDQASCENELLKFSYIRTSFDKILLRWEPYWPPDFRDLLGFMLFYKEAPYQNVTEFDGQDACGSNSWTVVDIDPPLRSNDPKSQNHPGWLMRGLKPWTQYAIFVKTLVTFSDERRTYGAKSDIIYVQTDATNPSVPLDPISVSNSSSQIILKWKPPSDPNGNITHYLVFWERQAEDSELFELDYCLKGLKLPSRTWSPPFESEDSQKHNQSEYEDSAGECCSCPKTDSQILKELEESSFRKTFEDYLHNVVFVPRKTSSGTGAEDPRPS
Insulin receptor (Homo sapiens), sequence (P06213 763-1382 limits assumed): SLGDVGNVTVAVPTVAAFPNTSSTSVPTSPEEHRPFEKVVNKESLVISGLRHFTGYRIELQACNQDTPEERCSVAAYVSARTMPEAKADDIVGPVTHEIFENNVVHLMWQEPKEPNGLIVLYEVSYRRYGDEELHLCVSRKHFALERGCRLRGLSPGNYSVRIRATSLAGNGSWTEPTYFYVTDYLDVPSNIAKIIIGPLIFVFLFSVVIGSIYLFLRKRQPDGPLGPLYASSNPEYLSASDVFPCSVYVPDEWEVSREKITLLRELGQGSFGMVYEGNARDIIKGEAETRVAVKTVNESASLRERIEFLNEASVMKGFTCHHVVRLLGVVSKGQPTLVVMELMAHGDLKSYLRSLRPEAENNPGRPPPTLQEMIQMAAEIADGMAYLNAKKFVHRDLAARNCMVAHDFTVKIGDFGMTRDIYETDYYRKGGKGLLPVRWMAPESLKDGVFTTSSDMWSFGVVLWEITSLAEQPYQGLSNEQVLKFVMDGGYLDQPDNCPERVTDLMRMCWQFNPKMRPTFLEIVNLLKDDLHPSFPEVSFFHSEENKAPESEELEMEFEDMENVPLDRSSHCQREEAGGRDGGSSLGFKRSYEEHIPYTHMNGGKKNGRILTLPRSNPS

[7] = target: Serine/threonine-protein kinase Nek7 (Homo sapiens) (UniProt Q8TDX7); experiment: Inhibition of NEK7 at 10 uM
[8] = target: Tyrosine-protein kinase Lyn (Homo sapiens) (UniProt P07948); experiment: Inhibition of LYN A at 10 uM
[9] = target: Muscle, skeletal receptor tyrosine-protein kinase (Homo sapiens) (UniProt O15146); experiment: Inhibition of MUSK at 10 uM
[10] = target: Dual specificity protein kinase CLK3 (Homo sapiens) (UniProt P49761); experiment: Inhibition of CLK3 at 10 uM
Dual specificity protein kinase CLK3 (Homo sapiens), sequence (P49761 whole entry, looked up): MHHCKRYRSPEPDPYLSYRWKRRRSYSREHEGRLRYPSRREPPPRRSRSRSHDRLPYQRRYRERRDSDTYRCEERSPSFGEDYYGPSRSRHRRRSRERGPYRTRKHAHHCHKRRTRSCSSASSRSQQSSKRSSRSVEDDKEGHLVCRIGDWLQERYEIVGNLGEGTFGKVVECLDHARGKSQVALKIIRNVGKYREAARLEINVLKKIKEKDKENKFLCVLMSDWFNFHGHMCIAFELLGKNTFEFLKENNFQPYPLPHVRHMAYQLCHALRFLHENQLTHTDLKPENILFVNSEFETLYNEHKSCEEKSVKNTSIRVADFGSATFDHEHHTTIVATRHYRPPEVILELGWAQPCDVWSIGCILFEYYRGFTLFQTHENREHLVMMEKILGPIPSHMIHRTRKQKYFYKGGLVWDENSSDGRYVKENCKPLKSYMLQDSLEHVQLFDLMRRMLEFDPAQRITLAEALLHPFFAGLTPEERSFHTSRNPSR

[11] = target: Serine/threonine-protein kinase Nek2 (Homo sapiens) (UniProt P51955); experiment: Inhibition of NEK2 at 10 uM
[12] = target: Casein kinase II subunit alpha (Homo sapiens) (UniProt P68400); experiment: Inhibition of CK2alpha1 at 10 uM
Casein kinase II subunit alpha (Homo sapiens), sequence (P68400 whole entry, looked up): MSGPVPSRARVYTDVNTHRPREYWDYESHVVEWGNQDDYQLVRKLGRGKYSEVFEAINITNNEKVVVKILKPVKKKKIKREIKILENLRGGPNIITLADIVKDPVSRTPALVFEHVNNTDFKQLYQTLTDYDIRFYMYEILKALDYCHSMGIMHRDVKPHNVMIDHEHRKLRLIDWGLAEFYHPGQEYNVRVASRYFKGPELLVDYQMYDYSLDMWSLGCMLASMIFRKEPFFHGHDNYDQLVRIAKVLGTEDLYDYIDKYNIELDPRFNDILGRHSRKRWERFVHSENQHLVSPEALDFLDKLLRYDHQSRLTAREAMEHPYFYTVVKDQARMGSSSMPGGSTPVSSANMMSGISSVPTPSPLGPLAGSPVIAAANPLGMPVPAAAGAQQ

[13] = target: Vascular endothelial growth factor receptor 1 (Homo sapiens) (UniProt P17948); experiment: Inhibition of FLT1 at 10 uM
Vascular endothelial growth factor receptor 1 (Homo sapiens), sequence (P17948 whole entry): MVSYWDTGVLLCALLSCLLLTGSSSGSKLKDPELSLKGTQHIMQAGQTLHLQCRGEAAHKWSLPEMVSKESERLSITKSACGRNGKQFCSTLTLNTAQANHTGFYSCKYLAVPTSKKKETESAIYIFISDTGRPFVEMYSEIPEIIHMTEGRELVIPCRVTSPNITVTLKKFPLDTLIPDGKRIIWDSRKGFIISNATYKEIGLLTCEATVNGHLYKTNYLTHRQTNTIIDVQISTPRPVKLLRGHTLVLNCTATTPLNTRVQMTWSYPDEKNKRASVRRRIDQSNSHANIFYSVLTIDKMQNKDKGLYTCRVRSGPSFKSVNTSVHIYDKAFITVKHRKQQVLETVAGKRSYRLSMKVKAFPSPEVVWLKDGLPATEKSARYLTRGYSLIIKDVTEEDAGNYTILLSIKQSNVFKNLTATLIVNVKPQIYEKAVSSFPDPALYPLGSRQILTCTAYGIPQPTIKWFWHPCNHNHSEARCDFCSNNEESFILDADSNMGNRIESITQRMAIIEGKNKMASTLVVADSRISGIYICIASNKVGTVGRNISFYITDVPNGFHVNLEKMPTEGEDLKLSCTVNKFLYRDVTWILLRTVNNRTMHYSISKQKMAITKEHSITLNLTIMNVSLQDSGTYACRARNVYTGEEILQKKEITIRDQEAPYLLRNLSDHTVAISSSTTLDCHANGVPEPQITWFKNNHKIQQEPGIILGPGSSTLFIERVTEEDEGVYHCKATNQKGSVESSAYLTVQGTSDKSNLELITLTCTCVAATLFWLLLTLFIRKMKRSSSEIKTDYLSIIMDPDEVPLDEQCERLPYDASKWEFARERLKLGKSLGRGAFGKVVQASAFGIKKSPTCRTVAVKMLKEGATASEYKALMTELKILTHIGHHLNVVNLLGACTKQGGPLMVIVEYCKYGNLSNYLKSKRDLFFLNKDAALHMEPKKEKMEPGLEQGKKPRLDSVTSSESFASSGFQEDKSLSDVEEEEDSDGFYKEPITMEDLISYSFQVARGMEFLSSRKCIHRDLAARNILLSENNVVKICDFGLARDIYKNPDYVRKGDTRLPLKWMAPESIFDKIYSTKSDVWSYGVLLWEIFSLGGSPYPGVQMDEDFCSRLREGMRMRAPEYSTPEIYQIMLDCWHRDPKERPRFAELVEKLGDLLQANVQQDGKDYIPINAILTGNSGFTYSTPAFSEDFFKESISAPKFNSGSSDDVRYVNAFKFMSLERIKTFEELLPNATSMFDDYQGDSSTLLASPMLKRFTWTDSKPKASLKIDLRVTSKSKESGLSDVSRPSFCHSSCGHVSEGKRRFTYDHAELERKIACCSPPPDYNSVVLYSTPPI

[14] = target: Death-associated protein kinase 3 (Homo sapiens) (UniProt O43293); experiment: Inhibition of ZIPK at 10 uM
Rattus norvegicus [15] = experiment: Antiinflammatory activity in Lewis rat strep cell wall model assessed as inhibition of chronic paw swelling at 60 mg/kg; type: functional
[16] = target: Insulin-like growth factor 1 receptor (Homo sapiens) (UniProt P08069); experiment: Inhibition of IGF1R at 10 uM
[17] = system: Epidermal growth factor receptor (Homo sapiens), P00533 [L861Q]; experiment: Inhibition of EGFR L861Q (mutant) at 10 uM; type: protein assay
[18] = target: Casein kinase I isoform epsilon (Homo sapiens) (UniProt P49674); experiment: Inhibition of CSNK1E at 10 uM
[19] = target: Fibroblast growth factor receptor 4 (Homo sapiens) (UniProt P22455); experiment: Inhibition of FGFR4 at 10 uM
Fibroblast growth factor receptor 4 (Homo sapiens), sequence (P22455 22-802 limits assumed): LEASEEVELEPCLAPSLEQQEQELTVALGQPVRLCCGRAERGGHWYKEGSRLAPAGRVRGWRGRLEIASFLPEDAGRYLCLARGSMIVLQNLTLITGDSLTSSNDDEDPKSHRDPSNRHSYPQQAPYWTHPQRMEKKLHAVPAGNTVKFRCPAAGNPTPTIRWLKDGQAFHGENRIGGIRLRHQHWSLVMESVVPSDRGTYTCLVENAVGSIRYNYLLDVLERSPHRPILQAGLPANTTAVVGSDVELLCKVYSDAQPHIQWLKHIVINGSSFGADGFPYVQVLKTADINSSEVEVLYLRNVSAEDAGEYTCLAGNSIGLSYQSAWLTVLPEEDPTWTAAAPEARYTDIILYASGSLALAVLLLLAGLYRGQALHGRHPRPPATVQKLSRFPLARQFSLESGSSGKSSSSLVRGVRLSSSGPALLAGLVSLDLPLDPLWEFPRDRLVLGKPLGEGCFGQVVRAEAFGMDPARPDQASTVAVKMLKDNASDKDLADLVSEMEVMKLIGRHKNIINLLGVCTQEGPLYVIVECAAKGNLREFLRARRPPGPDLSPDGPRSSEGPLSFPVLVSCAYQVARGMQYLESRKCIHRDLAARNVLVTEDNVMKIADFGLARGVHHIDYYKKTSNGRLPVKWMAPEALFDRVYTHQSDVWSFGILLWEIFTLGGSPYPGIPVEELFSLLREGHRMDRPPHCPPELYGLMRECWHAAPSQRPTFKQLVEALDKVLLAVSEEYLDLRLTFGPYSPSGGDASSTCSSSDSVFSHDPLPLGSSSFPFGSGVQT

[20] = system: Platelet-derived growth factor receptor alpha (Homo sapiens), P16234 [D842V]; experiment: Inhibition of PDGFRalpha D842V (mutant) at 10 uM
[21] = target: Hepatocyte growth factor receptor (Homo sapiens) (UniProt P08581); experiment: Inhibition of cMet at 10 uM
[22] = target: MAP/microtubule affinity-regulating kinase 3 (Homo sapiens) (UniProt P27448); experiment: Inhibition of MARK3 at 10 uM
[23] = target: Ribosomal protein S6 kinase alpha-1 (Homo sapiens) (UniProt Q15418); experiment: Inhibition of RSK1 at 10 uM
[24] = target: Tyrosine-protein kinase Fyn (Homo sapiens) (UniProt P06241); experiment: Inhibition of FYN at 10 uM

Serine/threonine-protein kinase 4 (Homo sapiens), sequence (Q13043 whole entry): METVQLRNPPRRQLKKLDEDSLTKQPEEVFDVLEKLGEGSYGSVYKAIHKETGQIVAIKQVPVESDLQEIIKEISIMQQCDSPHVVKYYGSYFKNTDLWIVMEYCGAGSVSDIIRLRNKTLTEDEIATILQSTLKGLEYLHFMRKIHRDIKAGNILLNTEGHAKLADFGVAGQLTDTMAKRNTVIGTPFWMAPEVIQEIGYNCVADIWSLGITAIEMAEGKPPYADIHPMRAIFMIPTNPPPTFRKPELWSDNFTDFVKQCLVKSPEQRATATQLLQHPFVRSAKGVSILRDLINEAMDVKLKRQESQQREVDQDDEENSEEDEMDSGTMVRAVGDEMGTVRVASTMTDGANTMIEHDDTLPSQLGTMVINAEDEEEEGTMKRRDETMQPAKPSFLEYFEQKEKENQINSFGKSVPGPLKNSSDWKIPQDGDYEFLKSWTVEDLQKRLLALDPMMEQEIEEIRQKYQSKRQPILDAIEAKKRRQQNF

inhibition [1]: < 50% | inhibition [2]: < 50% | inhibition [4]: < 50% | inhibition [5]: < 50% | inhibition [6]: < 50% | inhibition [7]: < 50% | inhibition [8]: < 50% | inhibition [9]: < 50% | inhibition [10]: < 50% | inhibition [11]: < 50% | inhibition [12]: < 50% | inhibition [13]: < 50% | inhibition [16]: < 50% | inhibition [17]: < 50% | inhibition [18]: < 50% | inhibition [19]: < 50% | inhibition [20]: < 50% | inhibition [21]: < 50% | inhibition [22]: < 50% | inhibition [23]: < 50% | inhibition [24]: < 50%
SMILES: Cc1cc(OCc2ccc(F)cc2F)c(Br)c(=O)n1Cc1ccc(CN(C)C)cc1
inhibition in vivo at 5 mg/kg (Rattus norvegicus [3]): 87% | inhibition [14]: < 50% | inhibition in vivo at 60 mg/kg (Rattus norvegicus [15]): 88%
